ChEMBL document CHEMBL2040750, “Hybrids of ravuconazole: synthesis and biological evaluation” (2012)
≈ marks a conversion by molar mass, not a printed value. Calls of active or inactive are those of the source. The rule behind the calls is not given here.

Tests used:
Type in all cases: functional
Aspergillus niger [1] = test: Antifungal activity Aspergillus niger NCIM 545 after 24 to 72 hrs by NCCLS method
Summary of the method: (§1)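 Broth microdilution MIC per NCCLS. Compounds dissolved in DMSO, serially diluted in growth medium, incubated at 37 °C. Read at 24 h for bacteria and 24–72 h for fungi. MIC90 taken as the first well with about 90% growth reduction relative to the drug-free well.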

Escherichia coli [2] = test: Antibacterial activity Escherichia coli NCIM 2109 at 100 ug/disc by agar-well diffusion assay; conditions: for zone of inhibition at 100 µg/disc: read-out: DIZ
Summary of the method: (§2)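 Agar-well diffusion screen against standard strains. Zone of inhibition is the read-out. Chloramphenicol, nystatin and ravuconazole were run as positive controls.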

Candida albicans [3] = test: Antifungal activity Candida albicans NCIM 3471 at 100 ug/disc by agar-well diffusion assay; conditions: for zone of inhibition at 100 µg/disc: read-out: DIZ; summary of the method: as §2
Escherichia coli [4] = test: Antibacterial activity Escherichia coli NCIM 2109 after 24 hrs by NCCLS method; summary of the method: as §1
Bacillus subtilis [5] = test: Antibacterial activity Bacillus subtilis NCIM 2250 after 24 hrs by NCCLS method; summary of the method: as §1
Pseudomonas aeruginosa [6] = test: Antibacterial activity Pseudomonas aeruginosa NCIM 2036 at 100 ug/disc by agar-well diffusion assay; conditions: for zone of inhibition at 100 µg/disc: read-out: DIZ; summary of the method: as §2
Aspergillus niger [7] = test: Antifungal activity Aspergillus niger NCIM 545 at 100 ug/disc by agar-well diffusion assay; conditions: for zone of inhibition at 100 µg/disc: read-out: DIZ; summary of the method: as §2
Pseudomonas aeruginosa [8] = test: Antibacterial activity Pseudomonas aeruginosa NCIM 2036 after 24 hrs by NCCLS method; summary of the method: as §1
Bacillus subtilis [9] = test: Antibacterial activity Bacillus subtilis NCIM 2250 at 100 ug/disc by agar-well diffusion assay; conditions: for zone of inhibition at 100 µg/disc: read-out: DIZ; summary of the method: as §2
Staphylococcus aureus [10] = test: Antibacterial activity Staphylococcus aureus NCIM 2079 after 24 hrs by NCCLS method; summary of the method: as §1
Candida albicans [11] = test: Antifungal activity Candida albicans NCIM 3471 after 24 to 72 hrs by NCCLS method; summary of the method: as §1
Staphylococcus aureus [12] = test: Antibacterial activity Staphylococcus aureus NCIM 2079 at 100 ug/disc by agar-well diffusion assay; conditions: for zone of inhibition at 100 µg/disc: read-out: DIZ; summary of the method: as §2

Row | SMILES | MIC (Aspergillus niger [1]) | MIC (Escherichia coli [4]; NCIM 2109, 24 h) [µg/mL] | MIC (Bacillus subtilis [5]) | MIC (Staphylococcus aureus [10]) | MIC (Candida albicans [11]) | MIC (Escherichia coli [4]) | MIC (Pseudomonas aeruginosa [8]; NCIM 2036, 24 h) [µg/mL] | MIC (Staphylococcus aureus [10]; NCIM 2079, 24 h) [µg/mL] | zone of inhibition at 100 µg/disc (Escherichia coli [2]) [mm] | zone of inhibition at 100 µg/disc (Candida albicans [3]) [mm] | zone of inhibition at 100 µg/disc (Aspergillus niger [7]) [mm] | diameter of the inhibition zone (DIZ) (Bacillus subtilis [9]) | diameter of the inhibition zone (DIZ) (Staphylococcus aureus [12]) | diameter of the inhibition zone (DIZ) (Escherichia coli [2]) | zone of inhibition at 100 µg/disc (Pseudomonas aeruginosa [6]) [mm] | zone of inhibition at 100 µg/disc (Staphylococcus aureus [12]) [mm] | diameter of the inhibition zone (DIZ) (Candida albicans [3]) | diameter of the inhibition zone (DIZ) (Aspergillus niger [7]) | other results
1 | FC(F)(F)c1cc(-c2csc(N/N=C(/Cn3cncn3)c3ccc(Br)cc3)n2)cc(C(F)(F)F)c1 | > 64 µg/mL | > 64 | inactive | inactive | > 64 µg/mL |  |  |  | 11.4 | 13.9 | 10.9 | inactive | inactive |  |  |  |  |  | diameter of the inhibition zone (DIZ) (Pseudomonas aeruginosa [6]): inactive; MIC (Pseudomonas aeruginosa [8]): inactive
2 | Clc1ccc(-c2csc(N/N=C(/Cn3cncn3)c3ccc(Br)cc3)n2)cc1 | 32 µg/mL (≈ 67.5 µM) |  |  |  | 64 µg/mL (≈ 135 µM) | inactive | 32 (≈ 67.5 µM) | > 64 |  | 16.2 | 16.7 |  |  | inactive | 21.7 | 13.1 |  |  | MIC (Bacillus subtilis [5]; NCIM 2250, 24 h): 64 µg/mL (≈ 135 µM); zone of inhibition at 100 µg/disc (Bacillus subtilis [9]): 17.3 mm
3 | Fc1ccc(/C(Cn2cncn2)=N\Nc2nc(-c3ccc(Br)cc3)cs2)cc1 | 64 µg/mL (≈ 140 µM) | 64 (≈ 140 µM) | inactive | inactive | 64 µg/mL (≈ 140 µM) |  | 32 (≈ 70 µM) |  |  | 14.8 | 15.8 | inactive | inactive | inactive | 18.2 |  |  |  | 
4 | O=[N+]([O-])c1ccc(/C(Cn2cncn2)=N\Nc2nc(-c3cc(C(F)(F)F)cc(C(F)(F)F)c3)cs2)cc1 | inactive |  | inactive |  | inactive | inactive | 64 (≈ 118 µM) | 64 (≈ 118 µM) |  |  |  | inactive |  | inactive | 16.8 | 17.2 | inactive | inactive | 
5 | O=[N+]([O-])c1ccc(/C(Cn2cncn2)=N\Nc2nc(-c3ccc([N+](=O)[O-])cc3)cs2)cc1 | inactive | > 64 | inactive | inactive | inactive |  | 64 (≈ 142 µM) |  | 10.8 |  |  | inactive | inactive |  | 20.8 |  | inactive | inactive | 
6 | O=[N+]([O-])c1ccc(/C(Cn2cncn2)=N\Nc2nc(-c3ccc(F)cc3)cs2)cc1 | > 64 µg/mL |  |  | inactive | > 64 µg/mL | inactive |  |  |  | 11.2 | 14.4 |  | inactive | inactive |  |  |  |  | MIC (Bacillus subtilis [5]; NCIM 2250, 24 h): > 64 µg/mL; diameter of the inhibition zone (DIZ) (Pseudomonas aeruginosa [6]): inactive; MIC (Pseudomonas aeruginosa [8]): inactive; zone of inhibition at 100 µg/disc (Bacillus subtilis [9]): 11.3 mm
7 | Clc1ccc(/C(Cn2cncn2)=N\Nc2nc(-c3ccc(Cl)cc3)cs2)cc1 | 32 µg/mL (≈ 74.5 µM) | > 64 | inactive |  | 32 µg/mL (≈ 74.5 µM) |  | 16 (≈ 37.3 µM) | 64 (≈ 149 µM) | 9.65 | 20.4 | 19.5 | inactive |  |  | 28.9 | 18.8 |  |  | 

Further lines, with some results ahead:

Row | MIC (Aspergillus niger [1]) | MIC (Escherichia coli [4]; NCIM 2109, 24 h) [µg/mL] | MIC (Bacillus subtilis [5]) | MIC (Staphylococcus aureus [10]) | MIC (Candida albicans [11]) | MIC (Escherichia coli [4]) | MIC (Pseudomonas aeruginosa [8]; NCIM 2036, 24 h) [µg/mL] | MIC (Staphylococcus aureus [10]; NCIM 2079, 24 h) [µg/mL] | SMILES | zone of inhibition at 100 µg/disc (Escherichia coli [2]) [mm] | zone of inhibition at 100 µg/disc (Candida albicans [3]) [mm] | zone of inhibition at 100 µg/disc (Aspergillus niger [7]) [mm] | diameter of the inhibition zone (DIZ) (Bacillus subtilis [9]) | diameter of the inhibition zone (DIZ) (Staphylococcus aureus [12]) | diameter of the inhibition zone (DIZ) (Escherichia coli [2]) | zone of inhibition at 100 µg/disc (Pseudomonas aeruginosa [6]) [mm] | zone of inhibition at 100 µg/disc (Staphylococcus aureus [12]) [mm] | diameter of the inhibition zone (DIZ) (Candida albicans [3]) | diameter of the inhibition zone (DIZ) (Aspergillus niger [7]) | other results
8 | > 64 µg/mL | > 64 | inactive |  | 32 µg/mL (≈ 60.3 µM) |  | 32 (≈ 60.3 µM) | > 64 | FC(F)(F)c1cc(-c2csc(N/N=C(/Cn3cncn3)c3ccc(Cl)cc3)n2)cc(C(F)(F)F)c1 | 15.6 | 20.7 | 8.66 | inactive |  |  | 26.1 | 11.2 |  |  | 
9 | 16 µg/mL (≈ 30.1 µM) | > 64 | inactive | inactive | 32 µg/mL (≈ 60.3 µM) |  | 32 (≈ 60.3 µM) |  | FC(F)(F)c1cc(/C(Cn2cncn2)=N\Nc2nc(-c3ccc(Cl)cc3)cs2)cc(C(F)(F)F)c1 | 13.2 | 17.6 | 19.1 | inactive | inactive |  | 26.8 |  |  |  | 
10 | inactive | > 64 |  | inactive | inactive |  | 32 (≈ 55.6 µM) |  | FC(F)(F)c1cc(/C(Cn2cncn2)=N\Nc2nc(-c3ccc(Br)cc3)cs2)cc(C(F)(F)F)c1 | 17 |  |  |  | inactive |  | 20.4 |  | inactive | inactive | MIC (Bacillus subtilis [5]; NCIM 2250, 24 h): > 64 µg/mL; zone of inhibition at 100 µg/disc (Bacillus subtilis [9]): 10.1 mm
11 | inactive |  | inactive | inactive | inactive | inactive |  |  | O=[N+]([O-])c1ccc(-c2csc(N/N=C(/Cn3cncn3)c3cc(C(F)(F)F)cc(C(F)(F)F)c3)n2)cc1 | 11.1 |  |  | inactive | inactive |  |  |  | inactive | inactive | diameter of the inhibition zone (DIZ) (Pseudomonas aeruginosa [6]): inactive; MIC (Pseudomonas aeruginosa [8]): inactive
